Drawing on ChEMBL document CHEMBL1126202, “Dual-action penems and carbapenems” (J Med Chem, 1992), this text covers MIC, IC50 and IC90 for 3 compounds.

Test [1] deals with Staphylococcus aureus. As to the kind of experiment: In vitro antibacterial activity against staphylococcus aureus smith. It counts as functional. The procedure, abridged: (§1)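 MIC was determined by agar dilution on Mueller-Hinton agar. Serial 2-fold aqueous dilutions were diluted 10-fold in agar to give final concentrations of 128 to 0.0156 μg/mL. Plates were inoculated by Steers replicator with overnight broth cultures diluted 100-fold.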

The test system of test [2] is Escherichia coli. Kind of test: Effect on replication DNA biosynthesis in Escherichia coli H560 (permeabilised cells). It counts as functional, organism-based. The method in brief:
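Toluene-permeabilized E. coli H560 cells were used. Replicative DNA synthesis was measured as ATP-dependent [3H]thymidine incorporation into trichloroacetic acid-insoluble material. IC50 is the concentration giving 50% inhibition.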

In test [3] the test system is Streptococcus pyogenes. As to the kind of experiment: In vitro antibacterial activity against Streptococcus pyogenes 4. It counts as functional. The method in brief: (§2)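 Streptococcal MICs were determined by agar dilution on brain heart infusion agar supplemented with 20 units/mL bovine liver catalase. Final concentrations were 128 to 0.0156 μg/mL from 2-fold dilutions. Inocula were overnight broth cultures diluted 100-fold, applied by Steers replicator.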

Test [4] has as its system Escherichia coli. As to the kind of experiment: In vitro antibacterial activity against Escherichia coli 25922. It counts as functional. The procedure, abridged: as §1
Test [5] concerns Escherichia coli. As to the kind of experiment: In vitro antibacterial activity against Escherichia coli TEM-1 (constitutive beta-lactamase producer). It counts as functional. The procedure, abridged:
as §1

Test [6] concerns Klebsiella pneumoniae. As to the kind of experiment: In vitro antibacterial activity against klebsiella pneumoniae A. In kind it is functional. The procedure, abridged: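 Agar-dilution MIC on Mueller-Hinton agar. Serial 2-fold dilutions were made in water, giving final agar concentrations of 128 to 0.0156 μg/mL. Inoculum was an overnight broth culture diluted 100-fold, applied with a multipoint replicator.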

Test [7] has as its system Bacteroides fragilis. As to the kind of experiment: In vitro antibacterial activity against Bacteroides fragilis F117A. In kind it is functional. The procedure, abridged: (§3)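 MIC by broth dilution in microtiter plates, run in an oxygen-free hydrogen–carbon dioxide atmosphere. Medium: Schaedler's broth with coenzyme I and hemin added.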
Test [8] deals with Serratia marcescens. As to the kind of experiment: In vitro antibacterial activity against serratia marcescens SM (constitutive beta-lactamase producer). It counts as functional. The procedure, abridged: as §1
The test system of test [9] is Clostridioides difficile. As to the kind of experiment: In vitro antibacterial activity against Clostridium difficile 701. It counts as functional.
In test [10] the test system is Escherichia coli. As to the kind of experiment: In vitro antibacterial activity against Escherichia coli 257. In kind it is functional.
The test system of test [11] is Enterobacter cloacae. Kind of test: In vitro antibacterial activity against enterobacter cloacae P99 (constitutive beta-lactamase producer). It counts as functional. The procedure, abridged:
as §1

The subject of test [12] is Proteus mirabilis. Kind of test: In vitro antibacterial activity against Proteus mirabilis 90. In kind it is functional. The method in brief: (§4)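 Proteus MICs were determined by agar dilution on Mueller-Hinton agar containing 3% agar. Serial 2-fold dilutions gave final concentrations of 128 to 0.0156 μg/mL. Plates were replicator-inoculated with 100-fold-diluted overnight broth cultures.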

Test [13] relates to Streptococcus pneumoniae. As to the kind of experiment: In vitro antibacterial activity against streptococcus pneumoniae 6301. In kind it is functional. The method in brief: as §2
Test [14] has as its system Escherichia coli. As to the kind of experiment: Concentration inhibiting [14C]- Penicillin G binding to Escherichia coli UB1005 PBP4 (penicillin binding protein) 49 kDa. It counts as functional. The procedure, abridged: (§5)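 Solubilized membranes from sonicated E. coli UB1005 were used as the PBP source. Inhibition of [14C]penicillin G binding to the PBPs was measured.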

In test [15] the test system is Pseudomonas aeruginosa. As to the kind of experiment: In vitro antibacterial activity against Pseudomonas aeruginosa 8780. In kind it is functional. The procedure, abridged: as §1
Test [16] deals with Proteus vulgaris. Kind of test: In vitro antibacterial activity against proteus vulgaris ATCC 6380 (constitutive beta-lactamase producer). In kind it is functional. The procedure, abridged:
as §4

In test [17] the test system is Bacteroides thetaiotaomicron. As to the kind of experiment: In vitro antibacterial activity against Bacteroides thetaiotaomicron 62B. It counts as functional. The method in brief: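 Anaerobic MICs were determined in microtiter plates in Schaedler's broth supplemented with coenzyme I and hemin. Incubation was under an oxygen-free hydrogen-carbon dioxide atmosphere.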

Test [18] concerns the target Penicillin-binding protein 2 (Staphylococcus aureus) (UniProt Q53729). Kind of test: Concentration inhibiting [14C]- Penicillin G binding to Staphylococcus aureus ATCC 29213 Penicillin binding protein 2, 80 kDa.
Test [19] deals with Staphylococcus aureus. As to the kind of experiment: In vitro antibacterial activity against Staphylococcus aureus 67(methicillin resistant). In kind it is functional. The procedure, abridged:
(§6)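 MIC by agar dilution on Mueller-Hinton agar. Compounds were serially 2-fold diluted in water, final 128 to 0.0156 μg/mL in agar. Inoculum: overnight broth culture diluted 100-fold, applied with a Steers replicator.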

Test [20] concerns the target T1, Peptidoglycan D,D-transpeptidase MrdA (Escherichia coli K-12) (UniProt P0AD65).
T1 sequence (whole entry): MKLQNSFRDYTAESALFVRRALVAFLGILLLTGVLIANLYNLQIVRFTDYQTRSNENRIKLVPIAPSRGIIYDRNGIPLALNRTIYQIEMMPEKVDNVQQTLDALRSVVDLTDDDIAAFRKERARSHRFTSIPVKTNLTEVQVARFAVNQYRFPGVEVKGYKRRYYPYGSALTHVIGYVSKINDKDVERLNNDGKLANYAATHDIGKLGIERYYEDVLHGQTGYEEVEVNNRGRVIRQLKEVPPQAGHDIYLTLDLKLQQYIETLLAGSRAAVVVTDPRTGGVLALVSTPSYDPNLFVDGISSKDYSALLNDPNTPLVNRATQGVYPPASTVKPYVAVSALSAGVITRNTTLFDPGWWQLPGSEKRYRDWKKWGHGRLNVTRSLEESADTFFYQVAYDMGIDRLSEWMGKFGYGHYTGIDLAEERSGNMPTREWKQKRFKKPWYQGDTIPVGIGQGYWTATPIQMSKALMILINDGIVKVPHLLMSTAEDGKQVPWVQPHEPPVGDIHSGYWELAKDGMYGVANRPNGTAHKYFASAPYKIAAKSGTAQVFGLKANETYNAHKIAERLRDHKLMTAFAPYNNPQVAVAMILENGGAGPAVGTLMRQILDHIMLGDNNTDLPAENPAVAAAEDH
As to the kind of experiment: Concentration inhibiting [14C]- Penicillin G binding to Escherichia coli UB1005 PBP2 (penicillin binding protein) 66 kDa. The method in brief:
as §5

Test [21] relates to Clostridioides difficile. As to the kind of experiment: In vitro antibacterial activity against Clostridium difficile 651. It counts as functional.
Test [22] addresses Penicillin-binding protein 1A (Escherichia coli K-12) (UniProt P02918). As to the kind of experiment: Concentration inhibiting [14C]- Penicillin G binding to Escherichia coli UB1005 PBP1a (penicillin binding protein) 90 kDa.
The subject of test [23] is Clostridium perfringens. As to the kind of experiment: In vitro antibacterial activity against Clostridium perfringens 13424. In kind it is functional. The method in brief:
as §3

Test [24] concerns Staphylococcus aureus. As to the kind of experiment: In vitro antibacterial activity against Staphylococcus aureus 753 (constitutive beta-lactamase producer). It counts as functional. The method in brief:
as §6

Chain of Penicillin-binding protein 1A (Escherichia coli K-12) (P02918 whole entry, looked up): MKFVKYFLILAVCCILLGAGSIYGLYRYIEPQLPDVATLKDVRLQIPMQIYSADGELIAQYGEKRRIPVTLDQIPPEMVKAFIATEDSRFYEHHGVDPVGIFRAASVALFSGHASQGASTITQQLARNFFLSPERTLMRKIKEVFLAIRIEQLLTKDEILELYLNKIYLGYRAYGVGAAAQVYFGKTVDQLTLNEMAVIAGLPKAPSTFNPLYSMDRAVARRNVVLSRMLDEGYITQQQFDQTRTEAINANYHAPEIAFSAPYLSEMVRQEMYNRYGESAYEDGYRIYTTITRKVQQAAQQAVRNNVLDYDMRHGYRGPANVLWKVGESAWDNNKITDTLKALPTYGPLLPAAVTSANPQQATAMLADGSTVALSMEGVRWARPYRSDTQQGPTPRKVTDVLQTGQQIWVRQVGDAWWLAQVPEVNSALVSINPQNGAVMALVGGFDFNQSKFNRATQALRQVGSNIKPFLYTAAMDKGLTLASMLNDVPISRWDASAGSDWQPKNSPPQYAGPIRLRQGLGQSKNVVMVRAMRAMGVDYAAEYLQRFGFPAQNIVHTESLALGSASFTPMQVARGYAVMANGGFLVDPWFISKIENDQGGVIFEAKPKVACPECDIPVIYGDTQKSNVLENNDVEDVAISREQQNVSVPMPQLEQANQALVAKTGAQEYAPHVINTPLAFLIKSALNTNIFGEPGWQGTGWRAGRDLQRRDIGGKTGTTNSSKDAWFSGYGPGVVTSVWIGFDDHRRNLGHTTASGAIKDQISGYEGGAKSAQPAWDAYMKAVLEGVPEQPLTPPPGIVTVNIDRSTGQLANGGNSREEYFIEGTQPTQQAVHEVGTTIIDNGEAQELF

In the case of `C[C@@H](O)[C@H]1C(=O)N2C(C(=O)[O-])=C(COC(=O)N3CCN(c4cc5c(cc4F)c(=O)c(C(=O)O)cn5C4CC4)CC3)S[C@H]12.[Na+]`, the MIC (in general, the least concentration at which growth counts as inhibited) in [1] came out at 0.125 µg/mL; in test [3] it was 0.0313 µg/mL; in test [4] it was 0.06 µg/mL; in test [5], 0.0625 µg/mL; in test [6] it was 0.25 µg/mL; in [7], 1 µg/mL. For the same compound, the MIC worked out at 0.25 µg/mL in test [8]; 8 µg/mL in test [9]; 0.0625 µg/mL in test [10]; 0.0625 µg/mL in test [11]; 1 µg/mL in test [12]; 0.0313 µg/mL in test [13]. For the same compound, the minimum inhibitory concentration (MIC) in [15] was 2 µg/mL; in [16], 0.0625 µg/mL; in test [17], 16 µg/mL; in test [19] it was 4 µg/mL; in test [21], 4 µg/mL; in [23] it was 0.25 µg/mL. For the same compound, in test [24], the MIC amounted to 4 µg/mL. The concentration for half-maximal inhibition (IC50) – broadly, the concentration at which inhibition is half-maximal – in test [2] stood at 3 µg/mL. In addition, the IC90 (in general, the concentration needed for an effect of 90%) in [14] was over 100 µg/mL; in [18], 2 µg/mL; in [20], 30 µg/mL; in test [22], 2 µg/mL.

Turning to `C[C@@H](O)[C@H]1C(=O)N2C(C(=O)[O-])=C(CO)S[C@H]12.[Na+]`, the MIC in test [1] stood at 0.25 µg/mL; in [3], 0.125 µg/mL; in test [5], 4 µg/mL; in test [7], 64 µg/mL; in test [9], 2 µg/mL; in test [10], 4 µg/mL. Besides, the minimum inhibitory concentration (MIC) in [12] was 8 µg/mL; in [15], 64 µg/mL; in test [17], 0.125 µg/mL; in [19], over 64 µg/mL; in test [23], 0.5 µg/mL. For the same compound, the values for the IC90 in [14] and in test [20] were over 100 µg/mL and 30 µg/mL, respectively.

As to `C[C@@H](O)[C@H]1C(=O)N2C(C(=O)[O-])=C(COC(=O)c3cn(CCF)c4c(F)c(N5CCN(C)CC5)c(F)cc4c3=O)S[C@H]12.[Na+]`, the MIC in test [1] was 0.125 µg/mL; in test [3], under 0.0156 µg/mL; in test [4], 0.25 µg/mL; in test [5], 0.5 µg/mL; in test [6], 0.5 µg/mL; in test [8] it was 0.5 µg/mL. The minimal inhibitory concentration (MIC) is 1 µg/mL in test [9]; 0.25 µg/mL in test [10]; 0.5 µg/mL in [11]; 1 µg/mL in test [12]; under 0.0156 µg/mL in test [13]; 16 µg/mL in [15]. Moreover, the MIC is 0.25 µg/mL in test [16]; 4 µg/mL in [17]; 1 µg/mL in [19]; 0.5 µg/mL in test [21]; under 0.125 µg/mL in test [23]; 2 µg/mL in [24]. The compound further yielded a 50% inhibitory concentration (IC50) in test [2] of 4.7 µg/mL. Further, the IC90 is over 100 µg/mL in [14], 0.5 µg/mL in [18], 10 µg/mL in [20] and 2 µg/mL in [22].
